# MPTP inh: inhibitors of mitochondrial permeability transition pore; actives 1.4% (n = 360,000); inhibition, % at 10 µM; isolated mouse mitochondria, Ca2+ swelling absorbance, 30 min;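 active means inhibition of 50% or more, scaled per plate between neutral and stimulator controls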;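 further: 0% = DMSO wells given calcium and 100% = 1 mM EGTA wells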
# proCasp7 act: counter-screen for procaspase-3 activators: activators of human procaspase-7 | P55210 | recombinant procaspase-7, Ac-DEVD-pNA absorbance 405 nm; D23A/D198A/D206A triple mutant, cannot self-cleave; scale: DMSO 0, 5 µM enzyme 100 | activation, % at 8.5 µM | actives 0.093% (n = 330,000);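 active means percent activation above the screen-wide mean plus 3 SD, cut at about 25% in these data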
# Target sequence (P55210 whole entry D23A/D198A/D206A): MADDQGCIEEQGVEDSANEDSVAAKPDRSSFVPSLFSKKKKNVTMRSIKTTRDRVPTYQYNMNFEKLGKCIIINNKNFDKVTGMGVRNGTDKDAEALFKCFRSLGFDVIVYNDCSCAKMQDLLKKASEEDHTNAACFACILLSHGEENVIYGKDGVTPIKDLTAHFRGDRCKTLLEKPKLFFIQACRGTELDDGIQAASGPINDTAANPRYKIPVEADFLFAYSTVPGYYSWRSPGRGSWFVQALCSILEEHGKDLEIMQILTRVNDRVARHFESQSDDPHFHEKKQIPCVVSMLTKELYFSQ
#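 buffer or medium = Zinc-free HEPES/NaCl buffer, pH 7.4 | material = Procaspase-7 triple mutant (PC-7 D3A) | input = 2 µM procaspase-7 mutant as dispensed | signal = Epi-absorbance of released pNA at 405 nm, two timepoints | timing = 1 h preincubation, 2 h reaction | replicates = singlicate compound testing | evaluation = % activation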
# aDG glyco up: alpha-DG glycosylation activation | activation, % at 10 µM | actives 0.22% (n = 360,000) | Pro5-aDG cells, alpha-DG glycosylation AlphaScreen (IIH6); 0% Pro5, 100% B10-LARGE cell signal;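 active means activation of at least 8% versus controls, or a plate z-score of at least 8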;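 further: Pro5 are CHO cells carrying HIG-tagged alpha-DG that lacks glycosylation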
# NR3A LBD binder: NR3A (human) ligand-binding domain modulation; NR3A LBD differential scanning fluorimetry, Tm shift; 0% = protein alone, 100% = glycine-bound protein; Tm shift relative to glycine control, % at 25 µM; actives 2.5% (n = 340,000); AID 1259313;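 active means melting temperature shift of at least 10% of the positive control shift, at one fixed dose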
# proCasp3 act: activates human procaspase-3; P42574; recombinant procaspase-3 D3A, Ac-DEVD-pNA absorbance 405 nm; activation, % at 8.5 µM; actives 0.11% (n = 330,000); AID 463141;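 active means activation above the mean of all tested compounds plus 3 SD, cut at about 21% in these data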;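 further: 0% = DMSO alone and 100% = DMSO wells spiked with extra 5 µM PC-3 D3A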
# Target sequence (P42574 whole entry D9A/D28A/D175A): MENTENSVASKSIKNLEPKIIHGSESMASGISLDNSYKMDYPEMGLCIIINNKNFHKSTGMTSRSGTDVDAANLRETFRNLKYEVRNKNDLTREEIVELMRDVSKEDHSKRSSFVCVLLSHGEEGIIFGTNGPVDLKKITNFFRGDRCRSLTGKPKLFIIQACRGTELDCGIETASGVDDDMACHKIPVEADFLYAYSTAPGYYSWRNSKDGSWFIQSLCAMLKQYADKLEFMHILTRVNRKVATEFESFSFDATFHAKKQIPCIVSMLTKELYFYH
#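 Assay system – Procaspase-3 D3A mutant, all three cleavage aspartates alanine · Controls – DMSO-only low control, 5 µM PC-3 D3A high control · Schedule – 1 h compound preincubation, 2 h substrate hydrolysis at 25 °C · Signal – 405 nm absorbance of p-nitroaniline, reads at 0 and 120 min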
# procasp7 triplic: counter-screen for procaspase-3 activators: activators of human procaspase-7. recombinant procaspase-7, Ac-DEVD-pNA absorbance; asp23/198/206-to-Ala mutant, cannot self-cleave. 210 tested, under 10 active. activation, % at 8.5 µM. shares compounds with proCasp3 act;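 active means mean activation above a set limit taken from an earlier procaspase-7 screen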;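 further: 0% = DMSO wells and 100% = DMSO plus 5 µM procaspase-7 enzyme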
# proCasp3 confirm: procaspase-3 (human) activation, confirmed; activation, % at 8.5 µM; AID 488954; recombinant PC-3 D3A, Ac-DEVD-pNA absorbance 405 nm; 100% is higher-enzyme control; actives 10% (n = 210); shares compounds with proCasp3 act;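 active means mean activation above a set limit carried over from the earlier primary screen, cut at about 22% in these data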
# MPTP counter: mitochondrial membrane potential, counter-screen; shares compounds with MPTP inh; isolated mitochondria, Rhodamine 123 fluorescence; AID 624504; inhibition, % at 10 µM; actives 78% (n = 5,000); in the data active means inhibition above about 22%;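 further: 0% = DMSO vehicle and 100% = positive control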
# * hit, by the source's call; · = no result shown. The list is not random: actives were taken first. Their share in the collection is about 3.7%.
SMILES,MPTP inh,proCasp7 act,aDG glyco up,NR3A LBD binder,proCasp3 act,procasp7 triplic,proCasp3 confirm,others
CCOC(=O)N1CCC(NC(=O)C2=C(C)C(=O)OC23CCC(C)CC3)CC1 (stereo unspecified),-1.4,-2.5,-0.2,-4.2,7.3,·,·,
C=CCn1c(O)c(N=NC(=S)Nc2cccc(OC)c2)c2ccccc21,3.0,-8.1,1.4,-14.8,34.0*,-5.5,5.7,
NS(=O)(=O)c1ccc(NC(=O)c2cccc3cc4ccccc4nc23)cc1,0.7,·,-0.1,-1.7,·,·,·,
C[C@H]1CN([C@@H](C)CO)C(=O)c2cc(Br)cnc2O[C@H]1CN(C)Cc1ccccc1C(=O)O,-0.6,·,-0.1,·,·,·,·,
CN1C[C@H]2CON(C)[C@H]2C[C@H]1c1cccc(N2CCOCC2)c1,0.0,·,-0.1,1.0,·,·,·,
CC1(C)Cc2c(c(N3CCCC3)nc3sc(C(=O)Nc4ccccc4)c(N)c23)CO1,4.5,3.1,-0.2,-6.8,22.9*,39.3*,67.7*,
CC(=O)NCCc1nc2ccccc2n1Cc1ccc(C)cc1,1.6,1.6,0.2,-1.2,29.1*,1.5,7.8,
Cc1ccccc1CS(=O)(=O)CCC(=O)NCCCN1CCN(c2ccccc2F)CC1,0.4,1.0,-0.2,0.3,8.7,·,·,
CC(=O)c1cccc(NS(=O)(=O)c2ccc(N/C=C\C(=O)c3ccc(C)cc3)cc2)c1,106.2*,22.2,2.2,7.4,37.9*,-0.9,1.0,MPTP counter=84.6*
O=C(Nc1cccc(Br)c1)C1CCCC1,8.2,-0.8,0.0,0.2,3.3,·,·,
Cc1cccc(C)c1NC(=O)C1c2ccccc2OCC(=O)N1CCCN1CCOCC1 (stereo unspecified),2.2,·,0.0,·,·,·,·,
Cc1cc(C)c(C#N)c(SCc2nc3ccccc3[nH]2)n1,-2.3,2.5,0.7,-0.7,156.3*,-2.0,5.4,
N#Cc1ccc(/C=C\c2nccc3c2[nH]c2ccccc23)cc1,92.2*,0.7,1.0,11.6*,48.0*,-20.9,-14.4,MPTP counter=66.6*
COCCN(C(=O)CSCC(=O)Nc1ccc(C)cc1)c1c(N)n(CC(C)C)c(=O)[nH]c1=O,0.1,5.5,-0.3,-0.8,60.5*,2.1,5.2,
CC(C)c1ccc(-n2nc3ccc(N)cc3n2)cc1,3.4,22.9,4.7,-3.4,30.6*,-18.1,2.6,
COc1ccc2cc(C(=O)NCCO)sc(=O)c2c1OC,0.1,3.0,-0.3,-0.9,-6.2,·,·,
COC(=O)Cn1c(=NC(=O)c2cc(-c3cccs3)nc3ccccc23)sc2cc(S(N)(=O)=O)ccc21,-0.6,2.2,0.0,15.9*,77.7*,-19.9,-15.1,
CCCc1ccc(OCc2ccc(C(=O)N3CCSCC3)o2)cc1,1.3,-1.2,-0.1,2.7,21.9*,4.7,4.0,
FC(F)(F)c1cccc(Cn2nnnc2-c2cc(Cl)cc(Cl)c2)c1,1.3,-5.7,0.3,-11.7,-1.9,·,·,
CN1CCN(c2ccccc2NC(=O)c2cccc(OCc3ccccc3)c2)CC1,0.8,6.2,0.7,0.5,1.8,·,·,
COc1cc(C(=O)Nc2cc(S(C)(=O)=O)ccc2Cl)ccc1OCC(=O)N1CCOCC1,-0.3,15.9,-0.4,1.1,5.6,·,·,
CCCCn1nnnc1C(C1CC1)N1CCN(C/C=C/c2ccccc2)CC1 (stereo unspecified),0.5,·,0.0,·,·,·,·,
COc1ccc(CC(=O)Nc2ccc(OC)nc2)cc1,-2.0,1.4,0.5,-0.9,6.8,·,·,
Nc1nc(=S)[nH]c2c1C1(CCCC1)Cc1ccccc1-2,0.6,0.5,-0.3,-0.6,-10.3,·,·,
Cc1ccc(-c2cc(C(F)(F)F)c(C#N)c(SCCC#N)n2)o1,2.6,12.1,0.3,-5.5,22.2*,41.0*,52.1*,
SMILES,MPTP inh,proCasp7 act,aDG glyco up,NR3A LBD binder,proCasp3 act,procasp7 triplic,proCasp3 confirm,others
CCCCOn1c(C)c(C(=O)OCC)c2c3nonc3ccc21,8.2,21.6,0.4,1.2,24.3*,13.4,25.2*,
Cc1cc(=O)oc2cc(O)ccc12,-0.8,19.6,0.1,-0.5,24.4*,-21.4,-12.5,
Cc1cc(C)c(C#N)c(SCc2nnc(-c3ccccc3)o2)n1,1.5,22.8,0.4,-0.2,124.9*,-15.4,-18.4,
COc1ccc(C(=O)N2CCC(C)(C(=O)O)C2)c(OC)c1 (stereo unspecified),-1.2,·,-0.3,·,·,·,·,
Cn1c(-c2ccc(C=O)s2)nc2c3ccccc3c3ccccc3c21,1.8,-22.8,0.2,-0.1,46.1*,-20.9,-13.6,
CC(=O)Oc1c(-c2ccc(Br)o2)oc2ccccc2c1=O,3.0,24.2,-0.3,-2.2,26.5*,-4.1,21.5*,
Cc1ccc(S(=O)(=O)/N=C2\SC(CC(=O)Nc3ccc(F)cc3)C(=O)N2c2ccccc2)cc1 (stereo unspecified),4.0,7.9,-0.2,8.8,-3.9,·,·,
COc1ccc(NC(=O)CSc2nc3ccccc3nc2N2CCCC2)cc1Cl,-0.2,-0.9,0.0,4.0,29.7*,-2.7,-2.7,
CCOC(=O)C1(CCOc2ccccc2)CCN(Cc2ccc(NC(C)=O)cc2)CC1,0.3,5.0,0.0,-0.1,0.5,·,·,
COc1ccccc1OCCCCNC(C)(C)C,-1.5,8.1,-0.1,0.9,26.3*,2.4,2.0,
CC1CC(C)(C)CC2(C1)NC(=O)N(CC(=O)Nc1ccc3[nH]c(=O)[nH]c3c1)C2=O (stereo unspecified),-1.3,0.0,0.1,-0.3,37.3*,2.2,3.7,
C=C(C)COC(=O)c1ccccc1C(=O)OCC1(C)CO1 (stereo unspecified),0.1,·,-0.1,-1.1,·,·,·,
O=C(Nc1ccc2c(c1)OCO2)c1cc(C2CCCN(C(=O)C3CCCCC3)C2)on1 (stereo unspecified),-2.1,·,0.1,·,·,·,·,
O=C(NCc1cccs1)C1CCC(=O)N(Cc2cccc(C(F)(F)F)c2)C1 (stereo unspecified),-0.1,-6.0,-0.1,0.2,41.8*,2.1,2.1,
C[n+]1ccc(C(=O)Nc2ccccc2Cl)cc1,0.6,8.2,-0.2,2.7,-1.9,·,·,
O=C(Nc1ccccc1N1CCOCC1)c1ccccc1NS(=O)(=O)c1ccc(F)cc1,5.4,3.4,-0.3,-7.0,1.3,·,·,
COc1ccccc1Nc1nc2c(C)cccc2cc1C#N,0.4,18.0,-0.4,0.9,39.8*,79.9*,93.9*,
Cc1ccc(OCc2cc(C(=O)N(C)Cc3cnn(-c4ccccc4C)c3)no2)cn1,3.1,6.3,2.2,-2.4,23.1*,1.3,6.7,
